Bioassay records from PubChem BioAssay.
HSF1 inh = HSF1 inhibition | NIH3T3-HGL HSE-luciferase, MG132-induced, luminescence 8 h; stronger effect = lower value | activity change, negative = inhibition, % at 7.5 µM (by protocol) | 0.77% of 300,000 active;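 active = more than half of replicate wells show activity change below -50%, luminescence cut by over half; inconclusive = some wells, but at most half, below -50%; inactive = no replicate well below -50%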;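 note: luciferase reports HSF-1 transcriptional activity via heat shock element; 0% = median of DMSO wells and -100% = zero luminescence signal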
HSF1 activator = increases HSF-1 driven luciferase reporter signal; NIH3T3-HGL HSF-1 luciferase reporter, MG132, 8 h; 100% = twice DMSO control signal; 1.7% of 300,000 active; AID 504408; activation, % at 9 µM;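 active = mean replicate activation of at least 50% with a set share of replicates each reaching 50%; inconclusive = only one of those two conditions met; inactive = mean below 50% and too few replicates reaching it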;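 note: 0% = median of the neutral control wells and 100% = twice that signal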
DNA FID counter = fluorescent intercalator displacement, NS3 helicase counter-screen. DNA fluorescent intercalator displacement, fluorescence. inhibition, % at 7.9 µM. 0.17% of 290,000 active. AID 1845; in the data active = inhibition above about 37%;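 note: 0% = vehicle and 100% = reference compound; higher means more ethidium bromide displaced from hairpin DNA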
NS3 helicase inh = inhibitors of Hepatitis C virus NS3 helicase. NS3 helicase DNA unwinding, Cy5 molecular beacon fluorescence. inhibition, % at 10.9 µM. 0.56% of 290,000 active. AID 1800;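 active = inhibition above the mean of all tested compounds plus 3 SD, set per campaign, cut at about 35% in these data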;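 note: 0% = DMSO wells and 100% = thioflavine S control wells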
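Measured by: Cy5 fluorescence, 0 and 60 min reads / Assay system: NS3 helicase fragment of HCV / Control set: low DMSO, high thioflavine S at 110 µM / Times: 1 h reaction at 25 °C, ATP-initiated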
HSP90 inh = HSP90 refolding inhibition in rabbit reticulocyte lysate; AID 1789; luciferase refolding luminescence, 3 h; inhibition, % at 5.6 µM; 0.91% of 290,000 active;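 active = inhibition above the screen-wide mean plus 3 SD, computed separately per campaign, cut at about 16% in these data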;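 note: 0% = DMSO wells and 100% = 60 µM geldanamycin wells; inhibitors lower the luminescence because luciferase stays unfolded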
core dimer inh = HCV core protein dimerization inhibition; AID 1899; 0.33% of 300,000 active; inhibition, % at 5 µM; TR-FRET GST/Flag-core106 dimerization, 1536-well;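 active = inhibition above the mean of all tested compounds plus 3 SD, set per screening campaign, cut at about 45% in these data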
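Material: Tagged HCV core106 pair (GST and Flag) | Amount: GST-core106 13.5 nM, Flag-core106 17 nM | Medium: KF-containing HEPES buffer, pH 7.45, DTT, CHAPS, BSA | Reagent: Eu donor and XL665 acceptor anti-tag antibodies | Schedule: 4 h at 22.5 °C | Technique: Time-resolved FRET, ex 340 nm, em 617 and 671 nm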
Numbers without * were called inactive; ? = inconclusive; . = not tested or not shown. Compounds with a hit are over-represented: about 3.9% of the library has one in this group of screens.

SMILES | HSF1 inh | HSF1 activator | DNA FID counter | NS3 helicase inh | HSP90 inh | core dimer inh
COC(=O)c1[nH]c2ccc(Br)cc2c1NC(=O)CN1CCCc2ccccc21 | 38 | 57* | -1 | -26 | 2 | 18
CCOc1ccc(S(=O)(=O)N(CC(=O)N/N=C/c2ccc(-c3ccc([N+](=O)[O-])cc3)o2)c2ccccc2)cc1 | 4 | 8 | 0 | 12 | 1 | 75*
CCC(=O)N1C(C(=O)O)CSC1c1ccc(OC)cc1 (centres undefined) | -5 | -10 | 0 | 2 | -1 | -1
O=c1[nH]n(-c2ccc(F)cc2)c2ncccc12 | -5 | -20 | -1 | 3 | -3 | -8
CSc1cccc(NC(=O)c2cccc3cccnc23)c1 | 27 | 54* | -20 | -1 | -4 | -2
Cc1ccc(NC(=O)C(=O)c2c[nH]c3ccccc23)cc1 | 55 | 84* | 2 | -4 | 10 | .
O=C(Nn1cnnc1)c1ccc(Cl)cc1 | -1 | 4 | 1 | 3 | -2 | -1
CCOc1cc(C=O)ccc1OCCSc1ccc(Cl)cc1 | 20 | 26 | -9 | -1 | -1 | 5
CCOC(=O)c1oc2cc(O)cc(O)c2c(=O)c1OCc1ccccc1 | 8 | 6 | . | . | . | -2
CC(=O)Nc1ccc(Oc2sc(C(=O)c3ccccc3)c(N)c2C#N)cc1 | 60 | 87* | -13 | -16 | 2 | -40
O=C(Nc1cccnc1)c1ccc(-c2ccccc2)cc1 | 28 | 66* | -2 | 1 | -5 | -1
COc1ccc(/C(C)=N/Nc2ccc(C(=O)O)cc2)cc1OC | -17 | -24 | -7 | -1 | 26* | -16
Cn1c(=O)c(/C=C/c2ccccc2)nc2ccccc21 | 17 | 45 | -9 | -2 | 1 | 3
O=C(Nc1ccc(Oc2ccccc2)nc1)C1CCCCN1Cc1ccc(OCCO)cc1 (centres undefined) | 0 | 3 | 1 | -10 | -5 | 4
COc1ccc(/C=C(/CC(=O)Nc2ccccc2)c2nc3ccccc3s2)cc1 | -9 | 1 | -9 | 1 | -1 | 58*
CCOC(=O)c1c(NC(=O)C2C3C=CC(C3)C2C(=O)O)sc2c1CCCC2 (centres undefined) | -9 | -17 | -44 | 30 | -1 | 8
CCCCNC(=O)COC(=O)c1ccc(C)c(NC(=O)c2ccco2)c1 | -6 | 3 | -5 | -3 | -3 | -1
CCOC(=O)C1=C(C)NC(=S)NC1c1ccsc1 (centres undefined) | -67* | -74 | -3 | 9 | -5 | -4
CCOc1ccc(NC(=O)c2ccc(CC)s2)c([N+](=O)[O-])c1 | 19 | 30 | 1 | 7 | 1 | 2
Oc1ccc(Cl)cc1C=Nc1ccccc1Br | -1 | 22 | -5 | 2 | 3 | 10
CC(C)(C)c1cc(C(=O)NCc2cc(F)cc3c2OCOC3)n(Cc2ccccc2)n1 | 42 | 56* | -25 | -10 | -1 | 5
Brc1ccccc1OCCCN1CCCCCC1 | -2 | -5 | 7 | -9 | -1 | 2
CCN(CC)S(=O)(=O)c1ccc(C(=O)OCC(=O)N2CCN(C(=O)c3ccco3)CC2)cc1 | 14 | 53* | -26 | -9 | -3 | -6
CCOC(=O)Nc1ccc2c(c1)Sc1ccccc1N2C(=O)CCN1CCOCC1 | 22 | 63* | -2 | -12 | 7 | -7
CCCC1=NN2C(=N)/C(=C\c3ccc(SCc4ccco4)o3)C(=O)N=C2S1 | 3 | -12 | -29 | 25 | 6 | 71*
O=C(c1ccccc1)C1CN(Cc2ccccc2)CCC1(O)c1ccccc1 (centres undefined) | 1 | 0 | 0 | 10 | 5 | 1
C#CCOCCOCCOCCNc1nc(N2CCN(C(=O)[C@H](CCCCN)n3cc([C@@H](N)CC(C)C)nn3)CC2)nc(N2CCN(C(=O)[C@H](CCCCN)n3cc([C@@H](N)CC(C)C)nn3)CC2)n1 | -1 | 9 | 58* | -65 | -4 | -18
COc1ccc2nc(C)cc(Nc3ccc(N4CCOCC4)cc3)c2c1 | 1 | -2 | 8 | 4 | -1 | -3
CCC(C)NCC(O)COCc1ccc(Cl)cc1 (centres undefined) | -3 | -6 | -2 | -3 | 4 | -6
O=C(N/N=C/c1ccc2c(c1)OCO2)c1cc(-c2ccc(F)cc2)nc2ccccc12 | -8 | -16 | -5 | 17 | -1 | 20
